The values that follow come from ChEMBL document CHEMBL1134539, “Significance of asymmetric sites in choosing siderophores as deferration agents” (J Med Chem, 2001).

Where “and” joins values, the source holds several entries; their conditions need not be identical. Identical values can stand only once.

Data set [1] deals with Paracoccus denitrificans. As to the kind of experiment: Maximum velocity of accumulation of [55Fe]-labeled low-affinity component complexes by Paracoccus denitrificans. The class given is functional, organism-based. Also on record: unit not given here. Put shortly:
(§1)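 Late log-phase P. denitrificans (ATCC 17741), grown in defined low-iron medium with 0.5 μM Fe(III), washed and resuspended in transport buffer to OD660 1.00. Suspensions were preincubated 15 min at 30 °C with shaking before [55Fe] ferric chelate was added at 0.1–5.0 μM. Samples were taken every 20 s for 2 min, stopped in chilled buffer, filtered, rinsed and scintillation counted. Initial rates were expressed per mg protein, and Km and Vmax were taken from Lineweaver–Burk fits.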

Data set [2] relates to Paracoccus denitrificans. As to the kind of experiment: Maximum velocity of accumulation of [55Fe]-labeled high-affinity component complexes by Paracoccus denitrificans. The class given is functional, organism-based. Also on record: unit not given here. Put shortly: as §1
Data set [3] concerns Paracoccus denitrificans. The experiment in a line: Michaelis-Menten constant for accumulation of [55Fe]-labeled low-affinity component complexes by Paracoccus denitrificans. The data set is classed as functional, organism-based. Put shortly:
as §1

For data set [4], the system named is Paracoccus denitrificans. The experiment in a line: Michaelis-Menten constant for accumulation of [55Fe]-labeled high-affinity component complexes by Paracoccus denitrificans. The data set is classed as functional, organism-based. In a few lines:
as §1

Data set [5] in a line: Iron clearance was stimulated by the compound was expressed as % distribution of excreted Fe in urine by subcutaneous dose of 150 umol/kg. The data set is classed as ADME. To be noted: in vivo, sc. In a few lines:
(§2)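 Non-iron-overloaded, bile duct-cannulated male Sprague–Dawley rats (about 400 g), housed in metabolic cages with free access to water. Single sc injection at 150 µmol/kg. Bile was collected at 3-h intervals for 48 h and urine every 24 h. Excreted iron was apportioned between bile and urine.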

A short description of data set [6]: Iron clearance was stimulated by the compound was expressed as % distribution of excreted Fe in bile by subcutaneous dose of 150 umol/kg. The data set is classed as ADME. To be noted: in vivo, sc. In a few lines: as §2
The test system of a further data set is Rattus norvegicus. As to the kind of experiment: Iron clearance was stimulated by the compound was expressed as % efficiency by subcutaneous dose of 150 umol/kg. The class given is functional. In a few lines:
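Bile duct-cannulated, non-iron-overloaded male Sprague–Dawley rats (about 400 g) were kept in metabolic cages and given one sc dose of 150 µmol/kg. Bile was collected every 3 h and urine every 24 h over 48 h. Efficiency is the excreted iron minus that of control animals, divided by the theoretical iron excretion from dose and coordination chemistry.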

For `C[C@H]1OC(c2cccc(O)c2O)=N[C@@H]1C(=O)N(CCCCNC(=O)c1cccc(O)c1O)CCCNC(=O)c1cccc(O)c1O`, the Vmax in the data set on Paracoccus denitrificans [1] was 245 and 247; in the data set on Paracoccus denitrificans [2] it was 157 and 153. Further, the Michaelis constant (Km) (as a rule, the concentration of substrate that gives half-maximal velocity) was 0.55 µM and 0.53 µM in the data set with Paracoccus denitrificans [3]; 0.11 µM with Paracoccus denitrificans [4].

Turning to `C[C@H]1OC(c2cccc(O)c2O)=NC1C(=O)N(CCCNC(=O)c1cccc(O)c1O)CCCNC(=O)c1cccc(O)c1O` (stereo not given in full), the Vmax in the data set with Paracoccus denitrificans [1] stood at 413; in the data set with Paracoccus denitrificans [2], 129. The Michaelis constant (Km) in the data set on Paracoccus denitrificans [3] is 2.2 µM; in the data set on Paracoccus denitrificans [4] it was 0.23 µM. In addition, the entries for the “Distribution of excreted Fe” value in data set [5] and in data set [6] were 15.4% and 84.6%, respectively. In the data set with Rattus norvegicus, this compound showed an Efficiency of 13.8%.

On to `C[C@@H]1OC(c2cccc(O)c2O)=N[C@H]1C(=O)N(CCCNC(=O)c1cccc(O)c1O)CCCNC(=O)c1cccc(O)c1O`, for which the Vmax with Paracoccus denitrificans [1] worked out at 96. Further, the Michaelis constant (Km) in the data set with Paracoccus denitrificans [3] was determined as 3.5 µM. Further, the “Distribution of excreted Fe” value amounted to 9.2% in data set [5] and 90.8% in data set [6]. Besides, the Efficiency in the data set with Rattus norvegicus worked out at 16%.

On to `C[C@H]1OC(c2cccc(O)c2O)=N[C@@H]1C(=O)N(CCCCNC(=O)c1cccc(O)c1O)CCCCNC(=O)c1cccc(O)c1O`, for which the Vmax in the data set with Paracoccus denitrificans [1] is 229; in the data set on Paracoccus denitrificans [2], 138. Also, the results for the Km in the data set on Paracoccus denitrificans [3] and with Paracoccus denitrificans [4] were 1 µM and 0.17 µM, respectively.
